Experimental data taken from ChEMBL document CHEMBL3774327, “Design, synthesis, and analysis of antagonists of GPR55: Piperidine-substituted 1,3,4-oxadiazol-2-ones” (Bioorg Med Chem Lett, 2016).
Blank lines part the entries; values can stand above or below the compound they belong to.

Assays:
Assay type in all cases: cell-based
[1] = Antagonist activity at HA-epitope tagged GRP55E expressed with GFP-tagged beta-arr2 in human U2OS cells assessed as LPI-stimulated redistribution of beta-arr2 preincubated for 15 mins by beta-arrestin translocation assay
[2] = biological target: G-protein coupled receptor 55 (Homo sapiens, UniProt Q9Y2T6); test: Antagonist activity at beta-galactosidase fragment-fused GRP55 (unknown origin) over-expressed with N-terminal deletion beta-galactosidase mutant-tagged beta-arr2 in […] cells assessed as inhibition of LPI induced beta-arrestin activity preincubated for 30 mins by PathHunter chemiluminescent complementation assay; details: cho-k1
In short: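 Inhibition of LPI-induced β-arrestin activity was quantitated by chemiluminescence. Concentration-response curves were run in triplicate against 6 μM LPI, and IC50 was derived with 95% confidence intervals.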

[3] = Antagonist activity at GRP55E (unknown origin) over-expressed with GFP-tagged beta-arr2 in human U2OS cells assessed as inhibition of LPI induced beta-arrestin recruitment preincubated for 30 mins by beta-arrestin recruitment assay

G-protein coupled receptor 55, sequence (Q9Y2T6 whole entry, looked up, stated change not applied, the tested form may be a part): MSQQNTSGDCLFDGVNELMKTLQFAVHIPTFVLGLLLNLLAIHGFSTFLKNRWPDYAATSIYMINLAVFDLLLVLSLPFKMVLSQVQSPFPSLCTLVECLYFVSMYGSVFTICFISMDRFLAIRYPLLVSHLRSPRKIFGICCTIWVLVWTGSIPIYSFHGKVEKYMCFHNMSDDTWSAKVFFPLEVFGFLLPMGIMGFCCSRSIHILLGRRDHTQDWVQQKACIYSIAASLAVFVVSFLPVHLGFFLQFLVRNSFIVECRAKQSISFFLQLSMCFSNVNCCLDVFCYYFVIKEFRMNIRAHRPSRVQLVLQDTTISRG

SMILES: Cc1cc(C)c2nc(-c3ccccn3)cc(C(=O)Nc3ccc(S(=O)(=O)Nc4onc(C)c4C)cc3)c2c1
IC50 [1]: 0.22 µM

SMILES: Cc1nc(N2CCN(C(=O)c3ccco3)CC2)c2c3c(sc2n1)CCCC3
IC50 [1]: 0.7 µM

SMILES: O=C(N1CCC(n2nc(-c3ccc(C(F)(F)F)cc3)oc2=O)CC1)C1(c2ccccc2)CC1
IC50 [2]: ND(Insoluble)

SMILES: O=C(N1CCC(n2nc(-c3ccccc3)oc2=O)CC1)C1(c2ccc(Cl)cc2)CC1
IC50 ([2]; read-out: IC50): 0.64 µM

SMILES: COc1ccc(C2(C(=O)N3CCC(n4nc(-c5ccccc5)oc4=O)CC3)CC2)cc1
IC50 [2]: ND(Insoluble)

SMILES: COc1ccc(C2(C(=O)N3CCC(n4nc(-c5ccc(C(F)(F)F)cc5)oc4=O)CC3)CC2)cc1
IC50 ([2]; read-out: IC50): 1.8 µM

SMILES: O=C(N1CCC(n2nc(-c3ccco3)oc2=O)CC1)C1(c2ccccc2)CC1
IC50 [3]: > 15 µM

SMILES: COc1ccc(-c2nn(C3CCN(C(=O)C4(c5ccccc5)CC4)CC3)c(=O)o2)cc1
IC50 ([2]; read-out: IC50): 7 µM

SMILES: COc1ccc(-c2nn(C3CCN(C(=O)C4(c5ccc(OC)cc5)CC4)CC3)c(=O)o2)cc1
IC50 [2]: ND(Insoluble)

SMILES: O=C(N1CCC(n2nc(-c3ccccc3)oc2=O)CC1)C1(c2ccccc2)CC1
IC50 ([2]; read-out: IC50): 12 µM

Next, values leading:

IC50 ([2]; read-out: IC50): 0.77 µM
SMILES: Cc1ccc(C2(C(=O)N3CCC(n4nc(-c5ccccc5)oc4=O)CC3)CC2(C)C)cc1 (racemic)

IC50 [3]: > 15 µM
SMILES: O=C(N1CCC(n2nc(-c3cccs3)oc2=O)CC1)C1(c2ccccc2)CC1

IC50 [1]: 1.1 µM
SMILES: Cc1ccc(C2(C(=O)N3CCC(n4nc(-c5ccccc5)oc4=O)CC3)CC2)cc1

IC50 [3]: > 15 µM
SMILES: O=C(N1CCC(n2nc(-c3cccc(C(F)(F)F)c3)oc2=O)CC1)C1(c2ccccc2)CC1

IC50 ([2]; read-out: IC50): 2.5 µM
SMILES: O=C(N1CCC(n2nc(-c3ccccc3)oc2=O)CC1)C1(c2ccc(Cl)cc2Cl)CC1

IC50 ([2]; read-out: IC50): 0.42 µM
SMILES: O=C(N1CCC(n2nc(-c3cccnc3)oc2=O)CC1)C1(c2ccccc2)CC1

IC50 [3]: > 15 µM
SMILES: O=C(c1cccc2ccccc12)N1CCC(n2nc(-c3ccccc3)oc2=O)CC1
